Screening results as filed in PubChem BioAssay.
In the library only some 3% were active in any assay of this set; here they are far more common.
S1P3 ag = activates the human S1P3 receptor. Q99500. S1P3 NFAT-BLA reporter cells, agonism, FRET ratio; relative to 1 µM S1P, basal subtracted. activation, % at 4.5 µM. 60,000 compounds, 0.1% hits. AID 373;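 active = activation above the screen-wide mean plus 3 SD, cut at about 4.5% in these data, passing the limit was not always enough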
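Material: Human S1P3 NFAT-BLA reporter CHO cells | Incubation: Overnight plating, 4 h compound 37 °C, 2 h substrate RT | Signal: FRET β-lactamase substrate fluorescence, excitation 405 nm, 460/535 nm emission ratio, background-subtracted | Compound: 4.5 µM final, single dose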
S1P1 ag-PAM = activates or potentiates agonism at human S1P1 receptor; P21453; S1P1 CRE-bla cells, forskolin, beta-lactamase FRET, potentiator mode; S1P1 agonist co-added at EC20, 2 nM; 100% = saturating reference agonist, 0% = basal; activation, % at 9.5 µM; 56,000 compounds, 0.57% hits; AID 449;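 active = activation above a cutoff set at the mean activation of all tested compounds plus 3 SD, cut at about 54% in these data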;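 also: forskolin at 4 µM as EC80 and the EC20 agonist is SEW2871; 100% = SEW2871 at its EC100 plus forskolin at EC80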
Target sequence (P21453 whole entry, looked up): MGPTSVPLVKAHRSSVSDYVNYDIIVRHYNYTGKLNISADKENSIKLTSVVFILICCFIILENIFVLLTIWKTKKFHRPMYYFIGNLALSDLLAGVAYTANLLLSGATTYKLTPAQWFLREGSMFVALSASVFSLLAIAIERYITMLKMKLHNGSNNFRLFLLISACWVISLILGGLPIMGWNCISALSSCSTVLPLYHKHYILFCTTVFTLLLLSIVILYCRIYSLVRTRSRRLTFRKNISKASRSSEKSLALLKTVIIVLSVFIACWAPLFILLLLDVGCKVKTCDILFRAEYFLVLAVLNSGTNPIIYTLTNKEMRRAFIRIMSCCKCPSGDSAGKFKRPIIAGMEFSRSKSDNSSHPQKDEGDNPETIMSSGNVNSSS
5HT1a antag = antagonists of human 5-HT1a serotonin receptor; CHO 5-HT1a Ga15 NFAT-bla reporter, antagonist mode; P08908; 62,000 compounds, 0.68% hits; inhibition, % at 10 µM;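 active = inhibition above the mean of all tested compounds plus 3 SD, cut at about 43% in these data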;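 also: receptor stimulated by 5-CT agonist at 100 nM near EC80; beta-lactamase reporter measured by ratiometric fluorescence of a cleavable substrate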
HTR1E antagonist = blocks the human 5-HT1E serotonin receptor; CHO 5-HT1E Ga15 NFAT-bla reporter, FRET, antagonist; P28566; 65,000 compounds, 0.99% hits; inhibition, % at 6 µM;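 active = inhibition above a set limit, the mean inhibition across every tested compound plus 3 SD, cut at about 29% in these data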;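 also: signal is the 460 over 535 nm emission ratio of beta-lactamase substrate; 0% = agonist plus DMSO wells and 100% = wells without agonist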
5HT1a ag = 5-HT1a (human) receptor agonism; CHO 5-HT1a Ga15 NFAT-bla reporter, FRET ratio; 0% basal, 100% maximal reference agonist; activation, % at 10 µM; 65,000 compounds, 0.56% hits;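 active = activation above the screen-wide mean activation plus 3 SD, cut at about 19% in these data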;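 also: 0% = DMSO wells and 100% = 5-CT at EC100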
5HT1E ag = agonists of human 5-HT1E serotonin receptor | 65,000 compounds, 0.69% hits | CHO 5-HT1E Ga15 NFAT-bla reporter, FRET; 0% DMSO wells, 100% control agonist wells | P28566 | AID 574 | activation, % at 6 µM;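 active = activation above a set limit, the screen-wide mean activation plus 3 SD, cut at about 8.5% in these data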;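 also: 100% = positive control agonist at 1 µM giving full maximal response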
* marks the source's active call; other numbers are inactive results; x = no result given.

SMILES	S1P3 ag	S1P1 ag-PAM	5HT1a antag	HTR1E antagonist	5HT1a ag	5HT1E ag
CCC(=NCCOc1ccc(Cl)cc1)c1c(O)n(C)c(=O)n(C)c1=O	-7	62*	x	16	0	-2
O=C(c1ccccc1)c1cn(CC(=O)N2CCOCC2)c2ccccc12	0	-16	-5	-8	-1	0
CC(C)(C)c1ccc(O)c(CN2CCN(c3ccccc3)CC2)c1	0	-38	64*	-4	-3	4
COc1ccc(CC2C(=O)N(C)C(=O)N(C)C2=O)c(OC)c1	0	-46	-52	-5	22*	0
CCN(CC)CCN=C(C)c1c(O)n(-c2ccccc2OC)c(=O)[nH]c1=O	-3	-6	x	-8	2	-1
CCn1nc(-c2cccs2)nc2c(=O)n(C)c(=O)nc1-2	-2	96*	82*	96*	11	1
